In ChEMBL document CHEMBL1158372, “Design, synthesis, and biological evaluation of novel triazole derivatives as inhibitors of cytochrome P450 14alpha-demethylase” (2009):
Converted amounts (≈) assume the structure as drawn.

Tests used:
Type in all cases: functional
Pichia kudriavzevii = assay: Antifungal activity against Candida krusei by micro-broth dilution method
How it was run: (§1)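 Broth microdilution in 96-well plates following the NCCLS method. DMSO solutions of test agents were serially diluted in growth medium, inoculated, and incubated at 35 °C. MIC80 is the first well showing roughly 80% growth reduction versus the drug-free control. C. albicans ATCC76615 and Cry. neoformans ATCC32609 served as quality-control strains. Each test was done three times; the mean of replicates is reported.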

Nannizzia gypsea = assay: Antifungal activity against Microsporum gypseum by micro-broth dilution method; how it was run: as §1
Trichophyton rubrum = assay: Antifungal activity against Trichophyton rubrum by micro-broth dilution method; how it was run: as §1
Candida tropicalis = assay: Antifungal activity against Candida tropicalis by micro-broth dilution method; how it was run: as §1
Candida parapsilosis = assay: Antifungal activity against Candida parapsilosis by micro-broth dilution method; conditions: Lodderomyces parapsilosis; how it was run: as §1
Candida albicans = assay: Antifungal activity against Candida albicans ATCC 76615 after 24 hrs by micro-broth dilution method; conditions: ATCC 76615, 24 h
How it was run: (§2)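 NCCLS (M27-A2) broth microdilution in 96-well format. Compounds in DMSO, serially diluted in growth medium, inoculated, incubated at 35 °C, and read at 24 h (C. albicans ATCC76615) or 72 h (Cry. neoformans ATCC32609). MIC80 is the first well with about 80% less growth than the drug-free well. Three independent runs per agent; the mean of replicates is reported.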

Aspergillus fumigatus = assay: Antifungal activity against Aspergillus fumigatus by micro-broth dilution method; how it was run: as §1
Cryptococcus neoformans = assay: Antifungal activity against Cryptococcus neoformans ATCC 32609 after 72 hrs by micro-broth dilution method; conditions: ATCC 32609, 72 h; how it was run: as §2

SMILES | MIC80 (Pichia kudriavzevii) [µg/mL] | MIC80 (Nannizzia gypsea) [µg/mL] | MIC80 (Trichophyton rubrum) [µg/mL] | MIC80 (Candida tropicalis) [µg/mL] | MIC80 (Candida parapsilosis) [µg/mL] | MIC80 (Candida albicans) [µg/mL] | MIC80 (Aspergillus fumigatus) [µg/mL] | MIC80 (Cryptococcus neoformans) [µg/mL]
C=CCN(Cc1ccc(Cl)cc1)CC(O)(Cn1cncn1)c1ccc(F)cc1F (stereo not drawn) | 0.0625 (≈ 0.149 µM) | 0.0625 (≈ 0.149 µM) | 0.25 (≈ 0.597 µM) | 0.25 (≈ 0.597 µM) | 0.25 (≈ 0.597 µM) | 0.25 (≈ 0.597 µM) | 16 (≈ 38.2 µM) | 0.25 (≈ 0.597 µM)
C=CCN(Cc1ccccc1C)CC(O)(Cn1cncn1)c1ccc(F)cc1F (stereo not drawn) | 0.0625 (≈ 0.157 µM) | 0.0039 (≈ 0.00979 µM) | 0.0625 (≈ 0.157 µM) | 0.0625 (≈ 0.157 µM) | 0.0625 (≈ 0.157 µM) | 0.0156 (≈ 0.0392 µM) | > 64 | 0.0625 (≈ 0.157 µM)
CCC(C)n1ncn(-c2ccc(N3CCN(c4ccc(OCC5COC(Cn6cncn6)(c6ccc(Cl)cc6Cl)O5)cc4)CC3)cc2)c1=O (stereo not drawn) [ITRACONAZOLE] | 0.5 (≈ 0.709 µM) | 0.0625 (≈ 0.0886 µM) | 0.125 (≈ 0.177 µM) | 0.125 (≈ 0.177 µM) | 0.125 (≈ 0.177 µM) | 0.0625 (≈ 0.0886 µM) | 0.5 (≈ 0.709 µM) | 0.125 (≈ 0.177 µM)
CN(C/C=C/C#CC(C)(C)C)Cc1cccc2ccccc12 [TERBINAFINE] | 16 (≈ 54.9 µM) | 4 (≈ 13.7 µM) | 0.0625 (≈ 0.214 µM) | 0.0625 (≈ 0.214 µM) | 0.25 (≈ 0.858 µM) | 4 (≈ 13.7 µM) | 0.0625 (≈ 0.214 µM) | 1 (≈ 3.43 µM)
C=CCN(Cc1ccc(C(=O)OCC)cc1)CC(O)(Cn1cncn1)c1ccc(F)cc1F (stereo not drawn) | 0.0625 (≈ 0.137 µM) | 0.25 (≈ 0.548 µM) | 0.25 (≈ 0.548 µM) | 0.25 (≈ 0.548 µM) | 1 (≈ 2.19 µM) | 0.0039 (≈ 0.00854 µM) | > 64 | 1 (≈ 2.19 µM)
C=CCN(Cc1ccc(C(=O)OC(C)C)cc1)CC(O)(Cn1cncn1)c1ccc(F)cc1F (stereo not drawn) | 0.25 (≈ 0.531 µM) | 0.0156 (≈ 0.0332 µM) | 1 (≈ 2.13 µM) | 1 (≈ 2.13 µM) | 1 (≈ 2.13 µM) | 0.25 (≈ 0.531 µM) | > 64 | 1 (≈ 2.13 µM)
C=CCN(Cc1ccc(C(=O)Oc2ccccc2)cc1)CC(O)(Cn1cncn1)c1ccc(F)cc1F (stereo not drawn) | 1 (≈ 1.98 µM) | 1 (≈ 1.98 µM) | 16 (≈ 31.7 µM) | 1 (≈ 1.98 µM) | 1 (≈ 1.98 µM) | 1 (≈ 1.98 µM) | > 64 | 1 (≈ 1.98 µM)
C=CCN(Cc1ccc(C(=O)OCCCCC)cc1)CC(O)(Cn1cncn1)c1ccc(F)cc1F (stereo not drawn) | 1 (≈ 2.01 µM) | 1 (≈ 2.01 µM) | 0.25 (≈ 0.501 µM) | 1 (≈ 2.01 µM) | 1 (≈ 2.01 µM) | 1 (≈ 2.01 µM) | > 64 | 1 (≈ 2.01 µM)
C=CCN(Cc1ccc(C)cc1)CC(O)(Cn1cncn1)c1ccc(F)cc1F (stereo not drawn) | 0.0625 (≈ 0.157 µM) | 0.0156 (≈ 0.0392 µM) | 1 (≈ 2.51 µM) | 0.25 (≈ 0.627 µM) | 0.25 (≈ 0.627 µM) | 0.0156 (≈ 0.0392 µM) | > 64 | 0.0625 (≈ 0.157 µM)
C=CCN(Cc1ccccc1)CC(O)(Cn1cncn1)c1ccc(F)cc1F (stereo not drawn) | 0.0625 (≈ 0.163 µM) | 0.0039 (≈ 0.0101 µM) | 0.25 (≈ 0.65 µM) | 0.0625 (≈ 0.163 µM) | 0.0625 (≈ 0.163 µM) | 0.0039 (≈ 0.0101 µM) | > 64 | 0.0625 (≈ 0.163 µM)
C=CCN(Cc1cccc(Cl)c1)CC(O)(Cn1cncn1)c1ccc(F)cc1F (stereo not drawn) | 0.0625 (≈ 0.149 µM) | 0.0625 (≈ 0.149 µM) | 1 (≈ 2.39 µM) | 0.0625 (≈ 0.149 µM) | 0.25 (≈ 0.597 µM) | 0.0156 (≈ 0.0372 µM) | > 64 | 0.25 (≈ 0.597 µM)
C=CCN(Cc1ccc(C(=O)Oc2ccc(Cl)cc2)cc1)CC(O)(Cn1cncn1)c1ccc(F)cc1F (stereo not drawn) | 4 (≈ 7.42 µM) | 0.25 (≈ 0.464 µM) | 4 (≈ 7.42 µM) | 4 (≈ 7.42 µM) | 1 (≈ 1.86 µM) | 1 (≈ 1.86 µM) | > 64 | 16 (≈ 29.7 µM)
C=CCN(Cc1ccc(Br)cc1)CC(O)(Cn1cncn1)c1ccc(F)cc1F (stereo not drawn) | 0.0625 (≈ 0.135 µM) | 0.0625 (≈ 0.135 µM) | 0.25 (≈ 0.54 µM) | 0.25 (≈ 0.54 µM) | 0.25 (≈ 0.54 µM) | 0.0625 (≈ 0.135 µM) | 4 (≈ 8.63 µM) | 0.25 (≈ 0.54 µM)
C[C@@H](c1ncncc1F)[C@](O)(Cn1cncn1)c1ccc(F)cc1F [VORICONAZOLE] | 0.0625 (≈ 0.179 µM) | 0.0039 (≈ 0.0112 µM) | 0.0625 (≈ 0.179 µM) | 0.0039 (≈ 0.0112 µM) | 0.0039 (≈ 0.0112 µM) | 0.0156 (≈ 0.0447 µM) | 0.25 (≈ 0.716 µM) | 0.0156 (≈ 0.0447 µM)
C=CCN(Cc1ccc(C(=O)Oc2ccc(C(=O)OCCC)cc2)cc1)CC(O)(Cn1cncn1)c1ccc(F)cc1F (stereo not drawn) | 4 (≈ 6.77 µM) | 1 (≈ 1.69 µM) | 1 (≈ 1.69 µM) | 0.25 (≈ 0.423 µM) | 0.25 (≈ 0.423 µM) | 1 (≈ 1.69 µM) | > 64 | 4 (≈ 6.77 µM)
OC(Cn1cncn1)(Cn1cncn1)c1ccc(F)cc1F [FLUCONAZOLE] | 4 (≈ 13.1 µM) | 0.25 (≈ 0.816 µM) | 4 (≈ 13.1 µM) | 1 (≈ 3.27 µM) | 1 (≈ 3.27 µM) | 0.5 (≈ 1.63 µM) | > 64 | 1 (≈ 3.27 µM)
